PMI act hi M6P = human PMI activators, high substrate, primary screen, biochemical, fluorescence intensity, near-saturating mannose 6-phosphate | Mannose-6-phosphate isomerase (Homo sapiens), P34949 | coupled PMI enzyme assay, resazurin fluorescence, 20 min; stronger effect = higher value; 1 = untreated enzyme, 0 = substrate-free blank | activation factor at 20 µM | 190,000 compounds, 0.34% hits | AID 1216, 2008;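 active = activation factor of 2 or more at 20 µM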
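Test system: human phosphomannose isomerase with PGI, G6PDH, diaphorase coupling enzymes; Amount: PMI at 15 ng/mL final; Reagent: Mannose-6-phosphate 1.0 mM (near-saturating) plus 0.22 mM NADP+; Timing: 20 min, room temperature; Technique: resorufin fluorescence at Ex 544/Em 590 nm; Dosing: 20 µM single dose.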
Lmaj promast = Leishmania major promastigote growth inhibition, primary screen. Leishmania major promastigotes, resazurin fluorescence viability. inhibition, % at 10 µM. 200,000 compounds, 9% hits. AID 1063, 2008; in the data active = inhibition above about 50%;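 note: promastigotes grown with compound for 44 hours at 28 °C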
Rad51 HR inh = human RAD51 strand exchange inhibitors, primary screen, biochemical, fluorescence; inhibition, % at 10 µM; 200,000 compounds, 0.085% hits; hRad51 DNA strand exchange, fluorescence dequenching;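 active = inhibition above 40% at the single screening dose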;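 note: 0% = DMSO control wells and 100% = blanks with heterologous ssDNA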
Target sequence (Q06609 whole entry, looked up): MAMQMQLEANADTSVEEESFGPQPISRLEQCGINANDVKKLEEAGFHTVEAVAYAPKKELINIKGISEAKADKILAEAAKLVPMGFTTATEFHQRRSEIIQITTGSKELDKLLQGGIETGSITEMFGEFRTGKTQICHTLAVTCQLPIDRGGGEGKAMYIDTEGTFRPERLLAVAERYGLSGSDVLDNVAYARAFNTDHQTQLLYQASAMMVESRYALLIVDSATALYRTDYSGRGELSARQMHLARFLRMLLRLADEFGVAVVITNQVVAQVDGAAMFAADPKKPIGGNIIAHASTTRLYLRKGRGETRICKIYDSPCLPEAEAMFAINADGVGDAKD
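material = hRad51 filaments on single-stranded DNA | reagent = Donor/quencher-labelled 47-bp dsDNA substrate | compound = 10 µM final, single point | schedule = strand-exchange reaction 15 min at room temperature | measured by = fluorescein emission 520 nm, excitation 485 nm | read-out basis = % inhibition versus plate control and blank means | benchmarks = plate controls and plate blanks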
PMI act = activators of human PMI, primary screen, biochemical, fluorescence intensity, near-Km mannose 6-phosphate. Mannose-6-phosphate isomerase (Homo sapiens), P34949. purified human PMI, coupled resazurin fluorescence, 20 min; stronger effect = higher value; 1 = vehicle control, 0 substrate-free wells. activation factor at 20 µM. 190,000 compounds, 0.005% hits. AID 1214, 2008;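 active = activation factor of 2 or more at 20 µM, relative to plate controls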
WT yeast gro inh = growth inhibition of WT strain, primary screen, mitochondrial fusion inhibitor project, WT and mutant strains, chemical genetic; inhibition, % at 10 µM; mitochondrial fusion phenotypic screen; 190,000 compounds, 2.1% hits; in the data active = inhibition above about 58%; tested in S. cerevisiae
Calpain2 inh = inhibitors of pig calpain II, primary screen, biochemical, fluorogenic peptide substrate, 1536-well. purified calpain II, 30 min. inhibition, % at 16 µM. 220,000 compounds, 0.37% hits. AID 1236, 2008;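 active = inhibition above about 50%, limit read from the data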
* marks the source's active call; other numbers are inactive results; · = not tested or not shown. Rows were chosen to be rich in hits. Some 9.8% of all compounds tested hit in one or more screens of this group.

SMILES	PMI act hi M6P	Lmaj promast	Rad51 HR inh	PMI act	WT yeast gro inh	Calpain2 inh
COc1ccc(-c2noc(-c3ccccc3C(=O)Nc3cccnc3)n2)cc1	1	22	-9	0.9	-13	-8
COc1ccc(CC2(CO)CCN(Cc3cnn(-c4ccccc4OC)c3)CC2)cc1	1.1	21	·	1	-1	-3
COc1ccc(CNCCC(c2ccccc2)C2CCOC(C)(C)C2)cc1 (stereo not drawn)	0.9	91*	-8	1	15	25
O=C(Nc1cc(F)cc(F)c1)c1ccc(NCCCN2CCCCCC2)c([N+](=O)[O-])c1	0.9	91*	-2	1.2	7	24
O=S(=O)(c1ccccc1)N1CCN=C1SCc1cccc(Cl)c1	0.9	22	32	0.9	54	34
CC(C)(C)c1ccccc1NC(=O)Cn1c(=O)cnc2ccccc21	1	55*	-5	1	9	-9
CCOC(=O)c1ccc(NC(=O)COc2ccccc2CNC2CCCC2)cc1	1	100*	4	1	7	-6
Cc1ccc(SC(C)C(=O)Nc2ccccc2C(=O)N2CCOCC2)cc1 (stereo not drawn)	1	9	5	0.9	-10	12
CCOc1cc(/C=C2\C(=O)N(c3nc(-c4ccc(Br)cc4)cs3)N=C2c2ccccc2)ccc1O	1.3	100*	·	1.1	1	-92
O=C(O)c1ccc(C[n+]2c(-c3ccccc3)csc2Nc2ccccc2)cc1	1.1	-6	7	1.1	12	-2
CCOC(=O)N1CCC(NCCNC(=O)c2ccccc2)CC1	1	77*	1	1	-7	-16
COC(=O)c1c(NC(=O)CSc2nnc(-c3ccco3)n2Cc2ccccc2)sc(C)c1C	0.9	65*	-14	0.9	48	-3
Cc1ccc(C(=O)CC(=O)c2cc(Cl)ccc2O)cc1	1.1	99*	-2	1.1	62*	-26
C#CCNC(=O)C1=C[C@@H](C)C[C@@H](OCc2ccc(CO)cc2)O1	1	0	-2	1	0	-4
N#Cc1ccccc1OCC(=O)OCC(=O)N1CCN(C(=O)c2ccco2)CC1	1.1	-10	-3	1.1	-24	-18
O=c1cccccc1NN=C1CCCCC1	·	·	-2	·	·	-20
CC1CCN(CCCCOc2ccc([N+](=O)[O-])cc2)CC1	1	91*	·	1	14	-3
CN(/N=C/c1ccncc1)c1cnc2ccccc2n1	1.1	14	9	1.1	-4	9
Cc1cccc(-n2c(SCC(=O)NCc3ccc4c(c3)OCO4)nc3ccccc3c2=O)c1	0.9	96*	-2	0.9	-8	0
Cc1cc(C(=O)C(C)Sc2cccc[n+]2[O-])c(C)n1-c1ccc(Cl)cc1 (stereo not drawn)	1	97*	-1	1	-15	-14
COc1ccc(Nc2nc(NCc3ccco3)nc(N/N=C/c3ccccc3)n2)cc1	1.7	5	1	1.3	11	-14
NC(=O)c1ccsc1NC(=O)COC(=O)Cc1cccc2ccccc12	0.9	-2	-7	0.8	78*	-56
COc1ccc(S(=O)(=O)N(CC(=O)NCCC(C)C)c2ccccc2)cc1OC	0.9	3	·	0.9	18	-11
COC(CNC(=O)C1CCCN1C(=O)OCc1ccccc1)OC (stereo not drawn)	1	-3	33	1.1	-15	-26
CS(=O)(=O)c1ccc2nc(NC(=O)c3ccc(N4C(=O)CCC4=O)cc3)sc2c1	·	·	-2	·	·	23
CCOC(=O)c1ccc(NC2=CC(=O)C(=O)c3ccccc32)cc1	0.4	100*	-2	0.8	1	-57
COc1nc(Nc2ccc(O)cc2)nc(OC(C(F)(F)F)C(F)(F)F)n1	0.9	1	6	0.9	4	-5
Cc1onc(-c2ccccc2)c1CNC(=O)Nc1ccccc1	·	·	17	·	·	-17

Compound activity deposited in PubChem by several laboratories.
